Shown are actives, neighbours in structure and some others; about 4.3% of the full set was active somewhere.
FLuc stim CS = FLuc activators, initial screening, artefact control for FLuc-dependent activation tests, biochemical, ATPlite luminescence. ATPlite luciferase biochemical, 10 min; 0 = ATP-free wells, 1 = DMSO control. activation factor at 10 µM. 200,000 tested, under 10 active;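 active means luciferase activation factor, scaled between plate controls, of at least 2 with compound at 10 µM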
Target sequence (P08659 whole entry, looked up): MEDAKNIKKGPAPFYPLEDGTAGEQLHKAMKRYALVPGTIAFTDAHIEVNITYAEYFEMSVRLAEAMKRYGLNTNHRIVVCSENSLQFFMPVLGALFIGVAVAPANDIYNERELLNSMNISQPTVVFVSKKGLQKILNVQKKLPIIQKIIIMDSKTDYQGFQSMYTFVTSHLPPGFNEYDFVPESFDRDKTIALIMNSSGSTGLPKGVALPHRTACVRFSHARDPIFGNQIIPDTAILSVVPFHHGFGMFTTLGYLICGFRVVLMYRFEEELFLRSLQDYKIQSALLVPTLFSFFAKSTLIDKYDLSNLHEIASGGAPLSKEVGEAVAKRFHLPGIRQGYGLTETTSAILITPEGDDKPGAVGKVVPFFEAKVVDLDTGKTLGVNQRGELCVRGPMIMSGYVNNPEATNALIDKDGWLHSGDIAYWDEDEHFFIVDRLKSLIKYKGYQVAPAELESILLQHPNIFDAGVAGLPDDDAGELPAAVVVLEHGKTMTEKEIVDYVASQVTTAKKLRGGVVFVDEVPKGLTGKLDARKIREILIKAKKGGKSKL
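Material: luciferase plus luciferin reagent, cell-free. Medium: PBS buffer for ATP. Also added: ATP substrate, dispensed from a 10.24 µM working solution in PBS. Doses: test compounds dosed from 2 mM stocks in 100% DMSO. Incubation: 10 min post-reagent at room temperature. Technique: light output (luminescence). Read-out basis: luminescence gain marking luciferase activators.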
STAT1 activator = STAT1 signaling activators, primary screen, cell-based, HTS, luciferase reporter; 2.6% of 200,000 active; NIH 3T3 STAT1-luciferase reporter, IFN-gamma, luminescence; 100% = IFN-gamma alone, no compound; AID 932, 2007; activation (% of control), % at 5.5 µM;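 active means activation above the screen-wide mean activation plus 3 SD, cut at about 130% in these data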;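 further: raw ratio to IFN-gamma control signal so 100% means no change and 0% no light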
APP 5'UTR act = activators of APP 5'UTR luciferase reporter, primary screen, SH-SY5Y cells | SH-SY5Y APP 5'UTR luciferase reporter, luminescence; zero percent = DMSO vehicle wells | activation, % at 2 µM | 1% of 190,000 active;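 active means activation above a set limit, based on mean plus 3 SD of controls, cut at about 140% in these data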
FLuc inh counter = firefly luciferase enzyme inhibitors, primary screen, artefact control for luciferase-based inhibitor screens, biochemical, luminescence, ATPLite | Luciferin 4-monooxygenase (Photinus pyralis), P08659 | 10 min | inhibition, % at 10 µM | 1.5% of 200,000 active;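 active means inhibition above about 50% when tested at 10 µM, limit read from the data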
SDO1 yeast rescue = growth rescue of sdo1-depleted yeast, primary screen, S. cerevisiae, bone marrow failure model; 0.21% of 140,000 active; AID 817, 2007; z-score at 10 µM; S. cerevisiae sdo1-depleted JHY4D growth rescue, OD600 30 h; hits give high values; pdr5 snq2 efflux-pump mutant strain;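 active means z-score above 3 at both the 24 hr and the 30 hr optical density reads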;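 further: z-score against mean and SD of all compound wells on the same plate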
NF-kB neuron act = activators of NF-kB expression in neurons, primary screen, cell-based, HTS. AID 1239, 2008. human neuronal cells, NF-kB reporter expression; hits give high values. fold change at 12.5 µM. 1.6% of 190,000 active; in the data active means fold change above about 3.3
* hit, by the source's call; . = no result given; [ ] = remark or other dose.

SMILES | FLuc stim CS | STAT1 activator | APP 5'UTR act | FLuc inh counter | SDO1 yeast rescue | NF-kB neuron act
COc1cccc(-c2nc(-c3ccc(NC(=O)c4cccnc4)cc3)no2)c1 | 1 | 102.4 | 2.0 | -2.9 | -0.13 | 1.03
O=C(Nc1ccc(N2CCOCC2)c(Cl)c1)c1cccnc1Cl | 1 | 105.6 | -4.2 | 2.0 | 0.5 | 1.13
CN(C(=O)/C=C/c1cnc2ccccc2c1)C1CCCCC1 | 0.4 | 105.2 | 275.2* | 62.5* | . | 3.9*
Cc1nn(C)c(C)c1/C=N/NC(=O)CCn1nc(C)c([N+](=O)[O-])c1C | 1 | 97.7 | -3.7 | -4.7 | 0.31 | 1
O=C(Nc1cccnc1)c1cc(-c2ccc(Br)cc2)on1 | 0.7 | 110.6 | 2.1 | 27.0 | -1.73 | 2.32
Cc1cc(/C=C2/NC(=O)N(Cc3ccccc3F)C2=O)c(C)n1C(C)C | 1 | 100.5 | 2.3 | 2.3 | -0.74 | 0.99
N#Cc1c(NC(=O)c2nc3ncccn3n2)sc2c1CCCCC2 | 0.4 | 117.6 | -18.5 | 56.9* | -1.05 | 2.39
CC(=O)Nc1nc2ccc(NC(=O)c3ccco3)cc2s1 | 0.9 | 125.8 | -3.5 | 9.5 | 1.91 | 1.96
CCOc1ccc(NC(=S)Nc2cc(C)[nH]n2)cc1 | 1 | 131.7* | 14.9 | 3.8 | . | .
Cc1ccc(C)c(SCC(=O)OC/C(O)=C(\C#N)c2nc3ccccc3[nH]2)c1 | 1 | 90.8 | 4.0 | -4.8 | . | 2.23
CCc1ccc(OCC(=O)N/N=C(\C)c2ccc(OC(F)F)cc2)cc1 | 1 | 99.8 | 22.4 | 2.3 | 0.52 | 1.3
CCOC(=O)c1oc2ccc(Br)cc2c1CSc1nnc(C)s1 | 1.1 | 92.9 | 4.5 | -8.1 | -0.43 | 0.99
CCC(=O)N(CCc1ccc(OC)c(OC)c1)Cc1cc2ccc(C)cc2n2nnnc12 | 1 | 105.8 | -3.9 | -4.0 | . | 1
CCN1CCN(Cc2ccc(NC(=O)Nc3ccccc3Cl)cc2)CC1 | 0.3 | 117.6 | 140.6* | 65.8* | 0.47 | 2.47
O=C1c2ccccc2C(=O)C1c1nccc2ccccc12 | 0.1 | 123.2 | 99.8 | 89.9* | -1.16 | 3.56*
COc1ccc(Nc2nc(-c3sc(NC(C)=O)nc3C)cs2)cc1 | 1 | 97.1 | 24.4 | 1.1 | 0.55 | 0.67
O=C(Nc1ccc2c(c1)OCCO2)c1ccc(Br)o1 | 0.2 | 125.3 | 136.0* | 81.9* | 1.19 | 4.87*
CC(C)CC(=O)Nc1cc2nn(-c3ccccc3)nc2cc1Cl | 0.8 | 118.1 | . | 18.8 | -0.3 | 2.06
CC(=O)Nc1ccc(S(=O)(=O)Nc2cccc(-c3csc(C)n3)c2)cc1 | 1.1 | 87.3 | 1.4 | -9.9 | . | .
O=C(C1=C[C@H](C2CCCCC2)C[C@H](OCCCCO)O1)N1CCN(Cc2ccccc2)CC1 | 1.1 | 103.0 | 5.6 | -6.0 | . | 1.03
Cc1cccc(NC(=O)C23CCC(C)(C2Br)C3(C)C)c1 (configuration not stated) | 1 | 98.4 | 2.6 | -4.7 | -0.7 | 1.14
Cc1cc(C(=O)OCC(=O)NCc2ccco2)c(C)n1-c1ccc(F)cc1 | 1 | 111.9 | -75.2 | -1.5 | -1.75 | 1.94
CC1=NC(=O)C(N=Nc2ccccc2)N1c1ccccc1 (configuration not stated) | 0.9 | 121.0 | 51.1 | 7.7 | -0.71 | 4.38*
CN(C)c1ccc(-n2cc3c(=O)n(C)c(=O)n(C)c3c2)cc1 | 0.9 | 134.5* | 19.9 | 7.8 | -1.03 | 1.33
COc1cccc(-c2nc(-c3ccccn3)no2)c1 | 0.1 | 45.7 | 35.3 | 93.0* | -0.24 | 0.93
SMILES | FLuc stim CS | STAT1 activator | APP 5'UTR act | FLuc inh counter | SDO1 yeast rescue | NF-kB neuron act
Cc1ncc([N+](=O)[O-])n1CCOC(=O)NC(NCc1ccccc1)C(Cl)(Cl)Cl (configuration not stated) | 1.1 | 98.9 | 14.9 | -6.2 | 0.33 | 1.01
O=C(Nc1nc(-c2ccccc2)cs1)C1COc2ccccc2O1 (configuration not stated) | 1.1 | 104.7 | -3.1 | -5.4 | -1.77 | 1.44
Cc1ccc2nc(NC(=S)NC(=O)c3ccco3)sc2c1 | 0.1 | 124.7 | 163.4* | 90.0* | 0.18 | 1.42
COCCN(C(=O)CSc1nc2ccccc2c(=O)n1CCOC)c1c(N)n(Cc2ccccc2)c(=O)[nH]c1=O | 1 | 98.9 | 19.9 | -2.2 | . | 1.09
Cc1cc(C(=O)COc2ccccc2C(N)=O)c(C)n1C1CC1 | 0.8 | 127.3 | 30.2 | 18.4 | . | 1.33
CCOc1ccc(NC(=O)c2ccccc2O)cc1 | 0.1 | 100.9 | 118.0 | 87.4* | -0.57 | 6.26*
Oc1ccc(-c2cn3cc(C(F)(F)F)ccc3n2)cc1 | 0.1 | 97.8 | 228.7* | 94.6* | -0.52 | 13.3*
Cc1ccc(OCC(=O)Nc2ccc3c(c2)OCCO3)cc1C | 0.9 | 102.4 | 40.0 | 8.0 | . | 0.47
O=C1C(=O)c2ccccc2C(O)=C1c1ccccc1F | . | . | -17.1 | . | . | .
CN(C)c1ccc(N=Nc2ccccc2C(=O)OCC(=O)N2CCCC2)cc1 | 0.3 | 98.3 | 14.5 | 69.9* | -0.29 | 1.04
Cc1ccc(NC(=O)c2ccc(OCC3CCCO3)cc2)cc1 (configuration not stated) | 0.5 | 135.6* | 108.4 | 52.6* | 0.85 | 3.42*
COc1ccc(CCC(=O)Nc2ccccc2C(F)(F)F)cc1 | 1 | 98.3 | -9.8 | -4.8 | -1.07 | 0.97
CC(=O)Oc1ccc2c(=O)c(-c3nc4ccccc4s3)coc2c1 | 0.2 | 108.2 | 196.2* | 79.7* | . | 2.89
Cc1ccc(NC(=O)N/C=C/c2ccco2)c(C)c1 | 1 | 100.8 | -5.6 | -0.3 | 0.77 | 5.18*
Cc1ccc2nc(-c3cccc(N)c3)oc2c1 | 0.1 | 81.5 | . | 93.0* | -0.08 | 3.92*
Cc1ccc(C(=O)CSc2cnc3ccccc3n2)cc1C | 1 | 117.6 | 154.3* | -1.6 | -0.47 | 1
CCOc1ccc(NC(=O)Nc2cccc(C(=O)O)c2)cc1 | 0.1 | 10.2 | -70.4 | 92.3* | . | 1.85
CNC(=S)N1CCN(C(=O)C2CCCO2)CC1 (configuration not stated) | 1 | 97.7 | -19.1 | -4.2 | 0.26 | 1.07
O=C(N/N=C/c1ccc2c(c1)OCO2)c1cc(-c2ccc(F)cc2)nc2ccccc12 | 0.9 | 97.7 | -3.3 | 13.0 | -0.36 | 1.37
Cc1ccnc(NS(=O)(=O)c2ccc(NC(=O)c3ccc([N+](=O)[O-])s3)cc2)n1 | 1 | 86.6 | 15.7 | 2.8 | . | 5.68*
O=C1C2C3C=CC(C4CC34)C2C(=O)N1/N=C/c1c[nH]c2ccccc12 (configuration not stated) | 0.2 | 133.4* | 61.6 | 77.8* | . | 1.4
CC(C)(Oc1ccc(Br)cc1)C(=O)N1CCc2ccccc21 | 1.1 | 97.3 | -12.7 | -8.6 | -0.4 | 1
Cc1ccc(NC(=O)/C(C#N)=C(\N)C(Cl)(Cl)Cl)nc1 | 0.2 | 118.5 | 33.6 | 83.3* | . | 6.36*
C=CCN(CC=C)C(=O)Nc1ccc2nc(C)sc2c1 | 0.9 | 105.0 | 1.0 | 7.4 | -0.67 | 1.67
O=C(/C=C/c1ccc(Br)cc1)NC(=O)c1ccccc1O | 0.1 | 95.7 | 94.7 | 91.3* | . | 3.88*
